For this series, the system named is MS2 coat protein. Put plainly: apparent Kd, MS2 coat protein; higher = weaker binding; RNA-MaP array; FMN 200 µM where present. Summed up:
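Designs were transcribed by stalled E. coli RNA polymerase on Illumina sequencing-chip clusters. They were titrated with SNAP-549-labelled MS2 coat protein from 0.7 or 1.5 nM, doubling to 3 µM, in 100 mM Tris-HCl pH 7.5, 80 mM KCl, 4 mM MgCl2, BSA, DTT, yeast tRNA and Tween-20, without and then with constant ligand. The apparent Kd is the median of filtered per-cluster fits after normalisation of green signal to red-channel RNA signal and control-cluster median Fmax.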

[1] abbreviates: designed as: OFF switch for flavin mononucleotide, no ligand.
Where [2] appears, read: ligand present: flavin mononucleotide, designed as: OFF switch for flavin mononucleotide.
The mark [3] stands for this setting: designed as: ON switch for flavin mononucleotide, no ligand.
The mark [4] stands for this setting: ligand present: flavin mononucleotide, designed as: ON switch for flavin mononucleotide.

Turning to “UGCUGGUGACAGCAUCCAUCAAAACAUGAGGAUCACCCAUGUAGAAGGCUGUACGGUUACCGUACAGAGGAUAUACAAUGAUGG”, the “apparent Kd” value by setting is: under setting [1], 7.27 nM; under setting [2], 8.69 nM.

For the sequence “GUUUAGUGAGGAUAUGUGGCGUAGAUCGAGCGCGGUCGGCUACAGAAGGCACAUGAGGAUCACCCAUGUUUCUC”, the “apparent Kd” value by setting is: under setting [1], 59.5 nM; under setting [2], 372 nM.

For “AAAAAGUCAGGAUAUACAUGAGGAUCACCCAUGUAAAAAAAAGGGAAAAAAAAAAAGGGUAGAAGGGACGAAAA”, the “apparent Kd” value came out at 37.8 nM under setting [1] and 33 nM under setting [2].

For the sequence “AAGGUAUACUGAGGAUAUCCGUGGGUAUAUGGGUCUAGGAACAUGAGGAUCACCCAUGUUCCCUAGGAGAAGGCAGGACAUUAA”, the “apparent Kd” value is, setting by setting: under setting [1], 25 nM; under setting [2], 33.6 nM.

For “GUAAUAAAGAUCCAAUUAUACAACAUGAGGAUCACCCAUGUGCAGGAUAUCGUGUGUUUUUUAUUCGAGAAGGGCAAAUUCAUU”, the “apparent Kd” value by setting is: under setting [1], 51.9 nM; under setting [2], 146 nM.

Consider “UUGGACGUCGUAGGAUGUGUAGGAUAUUCCUACAUGAGGAUCACCCAUGUUGACAUGGAAGAAGGACAGAAGGACGAUGUCCAU”, for which the “apparent Kd” value was determined as 386 nM under setting [3] and 12.9 nM under setting [4].

As for “CCCAGAGCGUAAGGAUAUACAUGAGGAUCACCCAUGUCUACAAUAAUAGUACUAUAUGAAGUCGUGUAGAAGGUACGCGCAGGU”, the “apparent Kd” value is, setting by setting: under setting [1], 41.2 nM; under setting [2], 119 nM.

Take “GACACUAUGUUUGUCAGAUAGAGAGAGGAUAUGGCUCAUGAGACAUGAGGAUCACCCAUGUAUAAUCAGAAGGCUCGAGUACGA”: the “apparent Kd” value runs as follows: under setting [3], 11.5 nM; under setting [4], 9.17 nM.

As to “GUAGCAUUCUGAGGAUAUUCAUAUAAUAAAUAAACAUGAGGAUCACCCAUGUGGCGAAAGCCUUGGGAGAAGGCAGUAUGCUAC”, the “apparent Kd” value by setting is: under setting [3], 660 nM; under setting [4], 42.1 nM.

In the case of “UGAGGACAUGAGGAUCACCCAUGUAAGGAUAUGCGGAGAGUUUGGAGAGGUUGAGGAGGCAGAAGGUACAGGAU”, the “apparent Kd” value is, setting by setting: under setting [1], 89.5 nM; under setting [2], 58.5 nM.

Regarding “UGUCGGAGCAGAGGAUAUUACAUGAGGAUCACCCAUGUAUGAACCAGUAGCUGGAAACAGCAAUGUAAGAAGGCUGCUCCGACA”, the “apparent Kd” value under setting [1] came to 10.9 nM and the “apparent Kd” value under setting [2] is 91.3 nM.

As to “CGCUAUGACAUAGGAUAUUGGUACAUGAGGAUCACCCAUGUCAACCUUUAAGCAAAAUUUGUUGACAAGAAGGAUGUGGUAGCG”, the “apparent Kd” value is, setting by setting: under setting [3], 11 nM; under setting [4], 7.71 nM.

“GACUGCUGAGGAUAUACAUGAGGAUCACCCAUGUGCUUCAGUAUCGAAAGAUACAUUGGUAGAAGGUAGUAGUC”: the “apparent Kd” value is 11.8 nM under setting [1] and 20.8 nM under setting [2].

Consider “UCCAACCCUGUGAGGAUAUCGUCCAUUUUUUGUUACGAGAAGGCACAUGAGGAUCACCCAUGUUUUUUAUUUUU”, for which the “apparent Kd” value is, setting by setting: under setting [1], 21.9 nM; under setting [2], 134 nM.

Regarding “UAGAAGUCAGGAUAUCCAUGGCGGCACUUGCGUGGUGGCGUGGAGAAGGGACAUGAGGAUCACCCAUGUAAAGU”, the “apparent Kd” value runs as follows: under setting [1], 53.3 nM; under setting [2], 48.5 nM.

On to “GUGGUCAGACAUGAGGAUCACCCAUGUGGAAUAAAUAAGGUCAAGGAUAUUCAAUAUAGGAUAUAGAAGAAGGUGAGGUUGGUG”, for which the “apparent Kd” value is, setting by setting: under setting [3], 136 nM; under setting [4], 188 nM.

Turning to “UACUGGAUUGUAGACGCGUUGCGACGAGAAGGUACACAUGAGGAUCACCCAUGUCGAGUGGGAGGUAAGGAUAUUGGAUGGCGU”, the “apparent Kd” value was 293 nM under setting [3] and 211 nM under setting [4].

For “UUACUAUCACAGAAGGGUAGAUAGUAUAUAGAUGCAGGAUAUGUGACAUGAGGAUCACCCAUGUUUCACCCACAUGAGGAUCAC”, the “apparent Kd” value reads like this: under setting [1], 17.5 nM; under setting [2], 18.9 nM.

As for “CAACCGUUGCAGAAGGUUAAAUAAUUUCUCAUCUUGUUUACAUGAGGAUCACCCAUGUAUUUGUUGAAGGAUAUGCAAGUGUUG”, the “apparent Kd” value came out at 8.58 nM under setting [1] and 8.21 nM under setting [2].

Turning to “ACUUGUAAGCAGAAGGCAGUCAUAGUAUUCGUCAUGUAGACAUGAGGAUCACCCAUGUAUAGUACUGAGGAUAUGCUUCGAUAG”, the “apparent Kd” value reads like this: under setting [1], 19.3 nM; under setting [2], 21.7 nM.

Turning to “AACAGUACAGGAUAUACAUGAGGAUCACCCAUGUGAGCUUUAAGUGCCGUAGCACAAAGUAGAAGGGUACUGGA”, the “apparent Kd” value was found to be 24.4 nM under setting [1] and 91.8 nM under setting [2].

Take “GUAGCUAUUAUUAUACAUGAGGAUCACCCAUGUUACAUGUGUAAGGAUAUUGAAGUUUUUAUAAUCAAGAAGGUACUAUGCUAC”: the “apparent Kd” value runs as follows: under setting [3], 16.8 nM; under setting [4], 9.2 nM.

As to “ACGCAUUGCCUUUGGUAGUGCGUUACAUGAGGAUCACCCAUGUAGGAUAUGGUAGGCAAAGCUUACCAGAAGGACAUGAUAAUU”, the “apparent Kd” value under setting [1] stood at 49.5 nM and the “apparent Kd” value under setting [2] came to 238 nM.

In the case of “ACAUUUAAUACAGGAUAUGUAUGUAUACAAUAGAUUGGUUUUAUCACAUCAACAGAAGGGUAGAACAUGAGGAUCACCCAUGUA”, the “apparent Kd” value under setting [3] is 114 nM and the “apparent Kd” value under setting [4] was determined as 79.8 nM.

For the sequence “GGCGGGCGGGAGGAUAUUCGGGCUGUUUGGCUUGGAGAAGGCUCGACAUGAGGAUCACCCAUGUUUGGGUCGUC”, the “apparent Kd” value turned out to be 18 nM under setting [1] and 37.8 nM under setting [2].

Take “GAAUUCGCAUGAGGAUAUGCACUCAUUUCAUGUGCAGAAGGUAUAUCAUUAGACAUGAGGAUCACCCAUGUAUUGGUCAUUAAA”: the “apparent Kd” value is 15.8 nM under setting [3] and 13.9 nM under setting [4].

For the sequence “GCAGAACAUGAGGAUCACCCAUGUCUCUAAUAUCGAGGAUAUGGGCACGGUAUAUCCGAACCAGAAGGCGAACUGC”, the “apparent Kd” value runs as follows: under setting [3], 272 nM; under setting [4], 60 nM.

“CGCUCAAGAGAGAAGGAUAGAAUCAGAAGGCGUAACAUGAGGAUCACCCAUGUUUAGUAGUGUAACGAGGAUAUGAAAUGAGCG”: the “apparent Kd” value by setting is: under setting [1], 9.61 nM; under setting [2], 10.8 nM.

For the sequence “GGUUGUCAUCGUCAUCCUUUCUGUACAUGAGGAUCACCCAUGUAGGAUAUGCUGCUCUCGGUGUGGCAGAAGGGCGUGUGUGUU”, the “apparent Kd” value is 40.5 nM under setting [1] and 50.2 nM under setting [2].

As to “GGACGUCAGAUUAACAUGAGGAUCACCCAUGUCUUUUGACAUGAGGAUAUGGAAGGUAAUUCCUUCCAGAAGGCAUGGACGUCC”, the “apparent Kd” value runs as follows: under setting [3], 1020 nM; under setting [4], 114 nM.

For the sequence “AGUGGCUACACAGGAUAUCCCAGCCUCUUGGUGGGAGAAGGGUGAGGUCAGAGACAUGAGGAUCACCCAUGUCUUACAGGAGGA”, the “apparent Kd” value turned out to be 15.8 nM under setting [3] and 8.33 nM under setting [4].

For “ACAUACAUUCGAGGAUAUCGGUGAACAAAUUAACGAGAAGGCGAUAUAAUUUUUAAUCUUAUGAACAUGAGGAUCACCCAUGUA”, the “apparent Kd” value came to 22.3 nM under setting [3] and 20.4 nM under setting [4].

As for “GGUUGGCGAGGAUAUACAUGAGGAUCACCCAUGUGGUCCUGUGGCUGAUCUUGCCUUUGUAGAAGGCGCAAAUC”, the “apparent Kd” value runs as follows: under setting [1], 18.5 nM; under setting [2], 37.8 nM.

With “GAGUGACAUGAGGAUCACCCAUGUGAGGAUAUCGGACGGACCAAGUUAACAUCCGCCGCGAGAAGGCACAUCGG”, the “apparent Kd” value under setting [1] turned out to be 114 nM and the “apparent Kd” value under setting [2] stood at 31.1 nM.

For the sequence “UUUUAACAUGAGGAUCACCCAUGUGAGGAUAUCGAAAUUUAUAUUAAUAUUUAUUUUUCGAGAAGGCACAUUUU”, the “apparent Kd” value was determined as 164 nM under setting [1] and 159 nM under setting [2].

On to “GUAGUGUAUGUAGGAUAUGUGAAGCAAAGCUUCACAGAAGGACAUGAGGAUCACCCAUGUAUUGCAGUCUGCAAUCAGACUGCU”, for which the “apparent Kd” value under setting [1] was 43.4 nM and the “apparent Kd” value under setting [2] amounted to 152 nM.

On to “UUCAUGUGAGGAUAUAGUACUUCUUCUAUUAUUAUUGAGUACUAGAAGGCACAUGAGGAUCACCCAUGUAGUAC”, for which the “apparent Kd” value under setting [1] is 58 nM and the “apparent Kd” value under setting [2] came to 20.9 nM.

Consider “UUGUGCUUAGAGAAGGUUCAAACUACAUAUUGCGCACAUGAGGAUCACCCAUGUUGGUGAAUAAGAAAGGAUAUUUGACUGUAC”, for which the “apparent Kd” value under setting [1] is 118 nM and the “apparent Kd” value under setting [2] is 85.2 nM.

For the sequence “UCGCUGCGAGGAUAUACGUGCGCGCGCGCGCGCGCGCGCGUACAUGAGGAUCACCCAUGUAGAAGGCGCGCUGC”, the “apparent Kd” value by setting is: under setting [1], 17.1 nM; under setting [2], 17.1 nM.

Take “CGCUGUCACGCAGGAUAUGCAUUGGAUUACAAUGCAGAAGGGCGAUUACAUGAGGAUCACCCAUGUGUCGACAGUGAAGAAGAG”: the “apparent Kd” value under setting [4] stood at 43 nM.

With “CUUAUGUGAGGAUAUGUACAGAAAAAAAAGGGUGUAACUGUACAGAAGGCACAUGAGGAUCACCCAUGUGCAUU”, the “apparent Kd” value turned out to be 60.8 nM under setting [1] and 50.4 nM under setting [2].

For the sequence “UGGGCCCGAACAGGAUAUGUAACCAGUCCCUCACAUGAGGAUCACCCAUGUCCAAGGGCUCGAAGGCAGAAGGGUUAAGGCUGU”, the “apparent Kd” value by setting is: under setting [3], 740 nM; under setting [4], 138 nM.

For the sequence “GCGCUUAUACAGAAGGCCAGAGACAUGAGGAUCACCCAUGUUAGAUUGUGGAGGAUAUGUGUUUUAUUACAGAUAGUUGAGCGC”, the “apparent Kd” value is, setting by setting: under setting [3], 20.5 nM; under setting [4], 6.53 nM.

Take “CCAUGUUAGCAGGAUAUGCAAUAAAUCUUUUAAGCAGAAGGGCUUACAUGAGGAUCACCCAUGUAUAAUUUCAA”: the “apparent Kd” value runs as follows: under setting [1], 50.3 nM; under setting [2], 116 nM.

In the case of “GCCUGCUGGCAAGGAUAUUCUGUGCGGUUCCGGCUCGUGUCUGUUACAUGAGGAUCACCCAUGUGGGAGAAGGUGUCUGUGGCC”, the “apparent Kd” value by setting is: under setting [1], 6.21 nM; under setting [2], 5.88 nM.

On to “AAGUAGAACGUAGGAUAUCAAUGAGGAUCACCCUGAGAAGGACGUGAGGACAUGAGGAUCACCCAUGUGGAUCACCCAUGUCAU”, for which the “apparent Kd” value turned out to be 157 nM under setting [1] and 132 nM under setting [2].

As to “GUGGCUAGUGCAGGAUAUUGGCGCGUGUAGUGUCGAGAAGGGCACAUGAGGAUCACCCAUGUGAUCAAUCACUGCUAAGGCCGC”, the “apparent Kd” value runs as follows: under setting [1], 7.04 nM; under setting [2], 7.31 nM.

On to “CGCUGCCACGCAGGAUAUGCAUUGGAUUACAAUGCAGAAGGGCGAUUACAUGAGGAUCACCCAUGUGUUGGCAGUGAAGAAGAG”, for which the “apparent Kd” value worked out at 1490 nM under setting [3] and 83.4 nM under setting [4].

By apparent Kd is commonly meant a dissociation constant that holds for the conditions of the assay.

Values taken from the EternaBench riboswitch data.
